Calls of active or inactive are those of the source. No cut-off for these calls is given here.
Legend:
[1] = system: T-cell; assay: Immunosuppressive activity in human T lymphocytes assessed as inhibition of PMA-ionomycin-induced cell proliferation at 10 to 100 uM after 72 hrs by BrdU-based ELISA analysis; format: functional
Method in brief: (§1)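 Nonadherent buffy-coat T lymphocytes (Ficoll, adherence-depleted) at 10^5 cells/well in RPMI 1640 + 10% FBS, in triplicate. Costimulated with PMA–ionomycin ± compound (10–100 μM) for 72 h. BrdU added at 10 μM final, 14 h before the end. Incorporation read by ELISA. Lovastatin and simvastatin served as positive controls. Means ± SEM, one-way ANOVA.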

[2] = Cytotoxicity against human T lymphocytes at 10 to 100 uM after 72 hrs by MTT assay; details: t-cell
Method in brief: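 T cells from buffy-coat blood via Ficoll separation, with macrophages removed by adherence. Cultured at 1 × 10^5 cells/well in RPMI 1640 + 10% FBS, n = 3, with 10–100 μM compound for 72 h. MTT (5 mg/mL) added for 4 h, then dissolved in 10% SDS/50% DMF, pH 7.2. A570 read; viability = Atreated/Acontrol × 100.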

[3] = system: T-cell; assay: Immunosuppressive activity in human T lymphocytes assessed as inhibition of PMA-ionomycin-induced cell proliferation after 72 hrs by BrdU-based ELISA analysis; format: functional; method in brief: as §1

SMILES | inhibition [1] | Activity [2] | Activity [1] | inhibition [3]
C[C@H]1C=C2C=C[C@H](C)/C(=C\CC(=O)O)[C@H]2CC1 [MONASCUSIC ACID E] | Active | Non-toxic | – | –
C[C@H]1C=C2C=C[C@H](C)[C@H](/C=C/C(=O)O)[C@H]2CC1 [MONASCUSIC ACID D] | – | Non-toxic | Active | Dose-dependent effect
C[C@@H]1CC[C@@H]2[C@@H](CCC(=O)O)[C@@H](C)C=C[C@H]2C1 [HEPTAKETIDE] | – | Non-toxic | Active | Dose-dependent effect
C[C@H]1C=C2C=C[C@H](C)[C@H](CCC(=O)O)[C@H]2CC1 [MONASCUSIC ACID A] | – | Non-toxic | Active | Dose-dependent effect
C[C@@H]1CC[C@@H]2[C@@H](/C=C/C(=O)O)[C@@H](C)C=C[C@H]2C1 [MONASCUSIC ACID B] | – | Non-toxic | Active | Dose-dependent effect
C[C@@H]1CC[C@@H]2/C(=C/CC(=O)O)[C@@H](C)C=C[C@H]2C1 [MONASCUSIC ACID C] | – | Non-toxic | Active | Dose-dependent effect
C[C@H]1C=C2C=C[C@H](C)[C@]3(CCC(=O)O3)[C@H]2CC1 (relative stereo) | Active | Non-toxic | – | –
